Experimental data taken from paper PMC6917914 (Nature chemical biology, 2019).
“Also recorded” adds a separate entry of the source.

Legend:
[1] = target: T1, RBM39RRM2-biotin (Homo sapiens, UniProt Q14498); test: TR-FRET titration of BodipyFL-E7820 probe to RBM39RRM2-biotin; type: binding; conditions: probe titrated to RBM39RRM2-biotin
T1 sequence (Q14498 245-332): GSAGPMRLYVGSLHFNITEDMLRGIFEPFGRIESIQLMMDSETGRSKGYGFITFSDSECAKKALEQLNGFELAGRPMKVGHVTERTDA
Method in brief: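 RBM39RRM2 was Avi-tagged and biotinylated in vitro with BirA, then gel-filtered. It was mixed with 2 nM terbium-streptavidin in Tris pH 8.0/NaCl/Pluronic F-68/BSA buffer. Increasing BodipyFL-E7820 probe was added at 2% DMSO, 15 min room temperature. The 520/490 nm ratio without protein was subtracted, and KD came from a one-site specific-binding fit. Three independent replicates.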

[2] = target: DCAF15 (Homo sapiens, UniProt Q66K64); test: TR-FRET competition assay: displacement of BodipyFL-E7820 from DCAF15; type: binding; conditions: for DCAF15 binding, in words: relative to E7820

SMILES	compound binding to RBM39 [1]	DCAF15 binding, in words [2]	Ki [2]
Cc1cc(C)n2c1C=C1C=CC(CCC(=O)NCCCCCCOc3ccc(S(=O)(=O)Nc4ccc(C)c5c(C#N)c[nH]c45)cc3C#N)=[N+]1[B-]2(F)F [BodipyFL-E7820, N-(6-(2-cyano-4-(N-(3-cyano-4-methyl-1H-indol-7-yl)sulfamoyl)phenoxy)hexyl)-3-(5,5-difluoro-7,9-dimethyl-5H-5λ^4,6λ^4-dipyrrolo[1,2-c:2',1'-f][1,3,2]diazaborinin-3-yl)propanamide]	only observed for DDB1ΔB-DCAF15biotin	–	–
N#Cc1cccc(S(=O)(=O)Nc2cccc3c(C#N)c[nH]c23)c1 [desmethyl-E7820]	–	significant loss of DCAF15 binding	–
NS(=O)(=O)c1ccc(S(=O)(=O)Nc2cccc3c(Cl)c[nH]c23)cc1 [indisulam]	–	significant loss of DCAF15 binding; also recorded: significant loss in affinity for DCAF15	> 50 µM
